Some results are limits rather than exact numbers.

In the first assay the target is T1, C-C chemokine receptor type 3 (Homo sapiens, UniProt P51677).
T1 sequence (P51677 whole entry): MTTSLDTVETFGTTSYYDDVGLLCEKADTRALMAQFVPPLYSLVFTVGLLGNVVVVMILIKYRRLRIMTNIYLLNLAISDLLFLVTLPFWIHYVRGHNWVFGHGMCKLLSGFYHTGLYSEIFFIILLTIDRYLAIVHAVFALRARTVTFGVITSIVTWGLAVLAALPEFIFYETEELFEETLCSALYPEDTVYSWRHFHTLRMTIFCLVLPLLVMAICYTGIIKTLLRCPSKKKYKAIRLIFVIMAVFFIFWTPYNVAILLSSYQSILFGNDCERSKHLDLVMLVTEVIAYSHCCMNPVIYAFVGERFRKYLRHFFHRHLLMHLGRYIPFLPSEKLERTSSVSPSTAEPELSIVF
Put plainly: Inhibitory activity against recombinant human Chemokine receptor type 3 (CCR3) expressed in chinese hamster ovary cells. The assay is classed as cell-based, CHO. In a few lines:
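CHO cells transfected with human CCR3, 5×10^5 per well, incubated 30 min at room temperature with 150 pM (final) 125I-labeled human eotaxin and compound. Binding buffer: RPMI 1640 with 0.5% BSA, 20 mM HEPES, 5 mM MgCl2. Filtration on protamine-treated filter plates, washed with binding buffer plus 0.5 M NaCl, filter counted. Nonspecific binding defined with 100 nM eotaxin. Percent inhibition taken against compound-free total binding. IC50 values are the mean of usually three determinations.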
In the case of `N#Cc1cccc(NC(=O)Nc2cc3c(cc2CN2CCC(Cc4ccc(F)cc4)CC2)OCO3)c1`, the IC50 (commonly the midpoint of a concentration-inhibition curve) is 85 nM.

For `O=C(NCc1ccccc1)Nc1ccccc1CN1CCC(Cc2ccccc2)CC1`, the IC50 came out at 3400 nM.

As to `N#Cc1cccc(NC(=O)Nc2cccc(CN3CCC(Cc4ccccc4)CC3)c2)c1`, the IC50 stood at 450 nM.

Take `N#Cc1cccc(NC(=O)Nc2cccc(C(N)=O)c2CN2CCC(Cc3ccc(F)cc3)CC2)c1`: the IC50 came to 3 nM.

Consider `CN(C)CCNC(=O)NCC(CCCN1CCC(O)(c2ccc(Cl)cc2)CC1)(c1ccccc1)c1ccccc1`, for which the IC50 came to 2230 nM.

Turning to `N#Cc1cccc(NC(=O)Nc2ccccc2CCN2CCC(Cc3ccccc3)CC2)c1`, the concentration for half-maximal inhibition (IC50) was 140 nM.

As for `N#Cc1cccc(NC(=O)Nc2cc(CO)ccc2CN2CCC(Cc3ccccc3)CC2)c1`, the IC50 worked out at 114 nM.

`N#Cc1cccc(NC(=O)Nc2c(CN3CCC(Cc4ccc(F)cc4)CC3)ccc3ccccc23)c1`: the IC50 amounted to 529 nM.

As to `N#Cc1cccc(NC(=O)Nc2cc3c(cc2CN2CCC(Cc4ccccc4)CC2)OCO3)c1`, the IC50 was 237 nM.

Consider `c1ccc(CC2CCN(Cc3ccccc3)CC2)cc1`, for which the IC50 came out at 8300 nM.

Regarding `COC(=O)c1ccc(NC(=O)Nc2cccc(C#N)c2)c(CN2CCC(Cc3ccc(F)cc3)CC2)c1`, the IC50 was 67 nM.

In the case of `CC(=O)c1cccc(NC(=O)Nc2cc3c(cc2CN2CCC(Cc4ccccc4)CC2)OCO3)c1`, the IC50 turned out to be 228 nM.

As to `COC(=O)c1cccc(NC(=O)Nc2cccc(C#N)c2)c1CN1CCC(Cc2ccc(F)cc2)CC1`, the IC50 came out at 7 nM.

For `COC(=O)c1cccc(NC(=O)Nc2cccc(OC)c2)c1CN1CCC(Cc2ccc(F)cc2)CC1`, the IC50 was 11 nM.

With `COC(=O)N1CCC(NC(=O)NCC(CCCN2CCC(O)(c3ccc(Cl)cc3)CC2)(c2ccccc2)c2ccccc2)CC1`, the IC50 stood at 5300 nM.

For the compound `N#Cc1cccc(NC(=O)Nc2ccccc2CCN2CCC(Cc3ccc(F)cc3)CC2)c1`, the IC50 came to 14 nM.

For the compound `C[N+]1(Cc2cc(O)ccc2NC(=O)Nc2cccc(C#N)c2)CCC(Cc2ccccc2)CC1` (configuration not stated), the IC50 came out at 21 nM.

With `O=C(Nc1ccc2[nH]ncc2c1)Nc1cc2c(cc1CN1CCC(Cc3ccccc3)CC1)OCO2`, the IC50 was found to be 260 nM.

As for `N#Cc1cccc(NC(=O)Nc2ccc(CO)cc2CN2CCC(Cc3ccc(F)cc3)CC2)c1`, the IC50 worked out at 55 nM.

As to `CC1C2=C(CC=CC2)C(=O)N1CC1CCN(CCc2ccccc2)CC1` (configuration not stated), the IC50 came to 12000 nM.

`O=C(NCCN1CCCCC1)Nc1ccccc1CN1CCC(Cc2ccccc2)CC1`: the IC50 was found to be 7600 nM.

As for `O=C(NCc1ccccc1)NCC(CCCN1CCC(O)(c2ccc(Cl)cc2)CC1)(c1ccccc1)c1ccccc1`, the IC50 is 8300 nM.

`Fc1ccc(CCCN2CCC3C(C2)c2cccc4c2N3CC4)cc1` (configuration not stated): the IC50 was found to be 1000 nM.

Turning to `CC(C)(C)NC(=O)NCC(CCCN1CCC(O)(c2ccc(Cl)cc2)CC1)(c1ccccc1)c1ccccc1`, the IC50 worked out at 3000 nM.

Turning to `C[N+]1(Cc2cc3c(cc2NC(=O)Nc2cccc(C#N)c2)OCO3)CCC(Cc2ccccc2)CC1` (configuration not stated), the IC50 is 11 nM.

Turning to `COc1cccc(NC(=O)NCc2ccccc2CN2CCC(Cc3ccccc3)CC2)c1`, the IC50 was 2400 nM.

Turning to `COc1cccc(NC(=O)Nc2ccccc2CCN2CCC(Cc3ccccc3)CC2)c1`, the IC50 worked out at 180 nM.

As for `O=C(NCCc1ccc(F)cc1)Nc1ccccc1CN1CCN(Cc2ccccc2)CC1`, the IC50 turned out to be 9200 nM.

For the compound `N#CC(CCCN1CCC(Cc2ccccc2)CC1)(c1ccccc1)c1ccccc1`, the IC50 stood at 4600 nM.

For `O=C(NCC1CCCCC1)NCC(CCCN1CCC(O)(c2ccc(Cl)cc2)CC1)(c1ccccc1)c1ccccc1`, the IC50 was 2400 nM.

`O=C(NCCc1ccc(F)cc1)Nc1ccccc1CN1CCC(Cc2ccccc2)CC1`: the IC50 turned out to be 3800 nM.

For `O=C(NCCCO)NC(Cc1ccccc1)c1ccccc1` (configuration not stated), the IC50 came to 50000 nM.

With `N#CC(CCCN1CCN(Cc2ccccc2)CC1)(c1ccccc1)c1ccccc1`, the IC50 was determined as 14100 nM.

In the case of `COc1cccc(NC(=O)Nc2cc(CO)ccc2CN2CCC(Cc3ccccc3)CC2)c1`, the IC50 worked out at 360 nM.

On to `c1ccc(CCCCN2CCN(Cc3ccccc3)CC2)cc1`, for which the IC50 stood at 8400 nM.

Consider `O=C(Nc1ccccc1)Nc1ccccc1C(O)CN1CCC(Cc2ccc(F)cc2)CC1` (configuration not stated), for which the IC50 turned out to be 24 nM.

As to `O=C1CC2(CCc3ccccc32)C(=O)N1CC1CCN(CCc2ccccc2)CC1` (configuration not stated), the IC50 was 2000 nM.

Turning to `CC(=O)c1cccc(NC(=O)Nc2ccccc2CN2CCC(Cc3ccc(F)cc3)CC2)c1`, the IC50 stood at 125 nM.

For `O=C(Nc1cccc(CN2CCC(Cc3ccccc3)CC2)c1)Nc1ccc2[nH]ncc2c1`, the IC50 amounted to 620 nM.

Consider `N#Cc1cccc(NC(=O)NCc2ccccc2CN2CCC(Cc3ccccc3)CC2)c1`, for which the IC50 is 2800 nM.

Consider `COc1cccc(NC(=O)Nc2cc3c(cc2CN2CCC(Cc4ccc(F)cc4)CC2)OCO3)c1`, for which the IC50 came to 141 nM.

Take `CC(=O)c1cccc(NC(=O)Nc2cc3c(cc2CN2CCC(Cc4ccc(F)cc4)CC2)OCO3)c1`: the IC50 amounted to 40 nM.

With `COC(=O)c1cccc(NC(=O)Nc2ccccc2)c1CN1CCC(Cc2ccc(F)cc2)CC1`, the IC50 was 9 nM.

Turning to `COc1cccc(NC(=O)Nc2ccccc2CCN2CCC(Cc3ccc(F)cc3)CC2)c1`, the IC50 was 11 nM.

`N#Cc1cccc(NC(=O)Nc2ccc(O)cc2CN2CCC(Cc3ccccc3)CC2)c1`: the IC50 came out at 277 nM.

`O=C(Nc1cc(F)ccc1F)Nc1ccccc1CN1CCC(c2ccccc2)CC1`: the IC50 came to 11000 nM.

Consider `O=C(Nc1ccccc1)Nc1ccccc1CN1CCC(Cc2ccc(F)cc2)CC1`, for which the IC50 was 361 nM.

For `O=C(Nc1cccc(CN2CCC(Cc3ccccc3)CC2)c1)NC1CCN(Cc2ccccc2)CC1`, the IC50 came out at 3700 nM.

For the compound `O=C(Nc1cc(F)ccc1F)Nc1ccccc1CN1CCC(C(=O)c2ccccc2)CC1`, the IC50 is 4650 nM.

Take `C[N+]1(Cc2cc3c(cc2NC(=O)Nc2cccc(C#N)c2)OCO3)CCC(Cc2ccc(F)cc2)CC1` (configuration not stated): the IC50 was 2 nM.

For `COC(=O)c1ccc(NC(=O)Nc2cccc(C(C)=O)c2)c(CN2CCC(Cc3ccc(F)cc3)CC2)c1`, the IC50 was found to be 42 nM.

Consider `O=C(NCc1ccc2c(c1)OCO2)Nc1ccccc1CN1CCC(Cc2ccccc2)CC1`, for which the IC50 came out at 1750 nM.

Consider `O=C(Nc1ccccc1)Nc1ccccc1C(O)CN1CCC(Cc2ccccc2)CC1` (configuration not stated), for which the IC50 came out at 249 nM.

As to `O=C(NCc1ccc2c(c1)OCO2)Nc1ccccc1CN1CCC(C(=O)c2ccccc2)CC1`, the IC50 turned out to be 7350 nM.

Regarding `N#Cc1cccc(NC(=O)Nc2ccc(C(N)=O)cc2CN2CCC(Cc3ccc(F)cc3)CC2)c1`, the IC50 is 8 nM.

For the compound `O=C(NCC(c1ccccc1)c1ccccc1)Nc1ccccc1CN1CCC(C(=O)c2ccccc2)CC1`, the IC50 came to 3900 nM.

For `O=C(NCC(c1ccccc1)c1ccccc1)Nc1ccccc1CN1CCC(Cc2ccccc2)CC1`, the IC50 came to 2650 nM.

With `N#Cc1cccc(NC(=O)Nc2ccccc2CN2CCC(Cc3ccc(F)cc3)CC2)c1`, the IC50 stood at 310 nM.

As to `N#Cc1cccc(NC(=O)Nc2ccccc2C(O)CN2CCC(Cc3ccc(F)cc3)CC2)c1` (configuration not stated), the IC50 stood at 11 nM.

Consider `COc1ccc(NC(=O)NCc2ccccc2CN2CCC(Cc3ccccc3)CC2)cc1`, for which the IC50 was found to be 1300 nM.

For the compound `O=C(Nc1ccccc1)Nc1cccc(C(=O)O)c1CN1CCC(Cc2ccc(F)cc2)CC1`, the IC50 is 17 nM.

In the case of `O=C(Cc1ccc(F)cc1)Nc1ccccc1CCN1CCC(Cc2ccc(F)cc2)CC1`, the IC50 is 153 nM.

Turning to `CC(=O)c1cccc(NC(=O)Nc2cc3c(cc2C[N+]2(C)CCC(Cc4ccc(F)cc4)CC2)OCO3)c1` (configuration not stated), the IC50 came out at 1 nM.

In the case of `COC(=O)c1ccc(CN2CCC(Cc3ccccc3)CC2)c(NC(=O)Nc2cccc(OC)c2)c1`, the IC50 was 777 nM.

In the case of `COc1cccc(NC(=O)Nc2ccc(CO)cc2CN2CCC(Cc3ccc(F)cc3)CC2)c1`, the IC50 came out at 47 nM.

For the compound `COc1cccc(NC(=O)Nc2ccccc2C(O)CN2CCC(Cc3ccc(F)cc3)CC2)c1` (configuration not stated), the IC50 is 21 nM.

Turning to `O=C(Nc1ccccc1)Nc1cccc(CO)c1CN1CCC(Cc2ccc(F)cc2)CC1`, the IC50 is 53 nM.

For the compound `O=C(Nc1ccc(F)cc1)Nc1ccccc1CCN1CCC(Cc2ccc(F)cc2)CC1`, the IC50 amounted to 35 nM.

With `COC(=O)c1ccc(NC(=O)Nc2cccc(OC)c2)c(CN2CCC(Cc3ccc(F)cc3)CC2)c1`, the IC50 turned out to be 64 nM.

Consider `OC1(c2ccc(Cl)cc2)CCN(CCCCc2ccccc2)CC1`, for which the IC50 is 14500 nM.

A further assay deals with T2, C-C chemokine receptor type 1 (Homo sapiens, UniProt P32246).
T2 sequence (P32246 whole entry): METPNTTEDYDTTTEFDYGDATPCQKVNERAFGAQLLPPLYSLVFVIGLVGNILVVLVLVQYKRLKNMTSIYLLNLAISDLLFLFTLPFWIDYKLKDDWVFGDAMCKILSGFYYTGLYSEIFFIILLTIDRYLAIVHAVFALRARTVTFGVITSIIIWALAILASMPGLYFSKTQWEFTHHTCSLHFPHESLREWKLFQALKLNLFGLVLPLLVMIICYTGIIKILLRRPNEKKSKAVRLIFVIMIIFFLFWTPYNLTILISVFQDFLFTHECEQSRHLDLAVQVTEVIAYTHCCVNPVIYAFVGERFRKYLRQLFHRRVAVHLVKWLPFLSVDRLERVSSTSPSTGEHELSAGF
Description: Inhibitory activity against human Chemokine receptor type 1 expressed in chinese hamster ovary cells. The format is cell-based, CHO.
As for `O=C(NCc1ccccc1)Nc1ccccc1CN1CCC(Cc2ccccc2)CC1`, the IC50 is over 10000 nM.

`CN(C)CCNC(=O)NCC(CCCN1CCC(O)(c2ccc(Cl)cc2)CC1)(c1ccccc1)c1ccccc1` came in with an IC50 of 67 nM.

For the compound `N#Cc1cccc(NC(=O)Nc2ccccc2CCN2CCC(Cc3ccccc3)CC2)c1`, the IC50 is over 10000 nM.

Compound `c1ccc(CC2CCN(Cc3ccccc3)CC2)cc1` displayed an IC50 of over 50000 nM.

`COC(=O)N1CCC(NC(=O)NCC(CCCN2CCC(O)(c3ccc(Cl)cc3)CC2)(c2ccccc2)c2ccccc2)CC1` gave an IC50 of 500 nM.

Consider `O=C(NCCN1CCCCC1)Nc1ccccc1CN1CCC(Cc2ccccc2)CC1`, for which the IC50 is over 50000 nM.

For the compound `O=C(NCc1ccccc1)NCC(CCCN1CCC(O)(c2ccc(Cl)cc2)CC1)(c1ccccc1)c1ccccc1`, the IC50 is under 780 nM.

As for `CC(C)(C)NC(=O)NCC(CCCN1CCC(O)(c2ccc(Cl)cc2)CC1)(c1ccccc1)c1ccccc1`, the IC50 was determined as 71 nM.

For `COc1cccc(NC(=O)Nc2ccccc2CCN2CCC(Cc3ccccc3)CC2)c1`, the IC50 was over 10000 nM.

Turning to `N#CC(CCCN1CCC(Cc2ccccc2)CC1)(c1ccccc1)c1ccccc1`, the IC50 is over 50000 nM.

`O=C(NCC1CCCCC1)NCC(CCCN1CCC(O)(c2ccc(Cl)cc2)CC1)(c1ccccc1)c1ccccc1` had an IC50 of 125 nM.

Consider `N#CC(CCCN1CCN(Cc2ccccc2)CC1)(c1ccccc1)c1ccccc1`, for which the IC50 is over 50000 nM.
